Converted amounts (≈) assume the structure as drawn.
Assays:
Assay type in all cases: functional
Pichia kudriavzevii = assay: Antifungal activity against Candida krusei ATCC 6258 after 48 hrs by twofold serial dilution technique; conditions: ATCC 6258, 48 h
Outline: (§1)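 Yeasts were subcultured on SDA at 35 °C for 24-48 h and passaged twice. Broth microdilution followed CLSI M27-A in RPMI-1640 with L-glutamine, MOPS-buffered to pH 7. Inoculum was McFarland 0.5 (10⁶ cfu/ml) diluted to 10⁴ cfu/ml, giving 10³ cfu/ml per well. Incubated at 35 °C in a humid chamber and read at 48 h as the lowest concentration with no macroscopic growth. Triplicate per run.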

Candida albicans [1] = assay: Antifungal activity against Candida albicans ATCC 10231 after 48 hrs by twofold serial dilution technique; conditions: ATCC 10231, 48 h; outline: as §1
Candida albicans [2] = assay: Antifungal activity against biofilm-positive Candida albicans isolate after 48 hrs by twofold serial dilution technique; outline: as §1
Staphylococcus aureus [3] = assay: Antibacterial activity against Staphylococcus aureus ATCC 25923 after 24 hrs by twofold serial dilution technique
Outline: (§2)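 Broth microdilution in Mueller-Hinton broth. Isolates were subcultured overnight on MHA at 37 °C and passaged at least twice. McFarland 0.5 cultures […] were diluted to 10⁵ cfu/ml, giving 10⁴ cfu/ml per well, over two-fold compound dilutions. Plates were incubated at 37 °C in a humid chamber for 24 h. MIC was the lowest concentration completely inhibiting macroscopic growth. Triplicate per run.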

Klebsiella pneumoniae [4] = assay: Antibacterial activity against Klebsiella pneumoniae isolate containing extended spectrum beta lactamase after 24 hrs by twofold serial dilution technique; outline: as §2
Escherichia coli [5] = assay: Antibacterial activity against Escherichia coli ATCC 25922 after 24 hrs by twofold serial dilution technique; outline: as §2
Pseudomonas aeruginosa [6] = assay: Antibacterial activity against gentamicin-resistant Pseudomonas aeruginosa isolate after 24 hrs by twofold serial dilution technique
Outline: (§3)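 Broth microdilution in Mueller-Hinton broth. Strains were subcultured overnight on MHA at 37 °C and passaged at least twice. McFarland 0.5 cultures […] were diluted to 10⁵ cfu/ml, giving 10⁴ cfu/ml per well, against two-fold dilutions from 1000 to 0.06. Solvent and medium controls were included. Plates were held at 37 °C in a humid chamber for 24 h, in triplicate. MIC is the lowest concentration with no macroscopic growth.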

Klebsiella pneumoniae [7] = assay: Antibacterial activity against Klebsiella pneumoniae RSHM 574 after 24 hrs by twofold serial dilution technique; outline: as §2
Bacillus subtilis [8] = assay: Antibacterial activity against ceftriaxone-resistant Bacillus subtilis isolate after 24 hrs by twofold serial dilution technique; outline: as §3
Pseudomonas aeruginosa [9] = assay: Antibacterial activity against Pseudomonas aeruginosa […] after 24 hrs by twofold serial dilution technique; outline: as §2
Escherichia coli [10] = assay: Antibacterial activity against Escherichia coli isolate containing extended spectrum beta lactamase after 24 hrs by twofold serial dilution technique; outline: as §2
Staphylococcus aureus [11] = assay: Antibacterial activity against methicillin-resistant Staphylococcus aureus isolate after 24 hrs by twofold serial dilution technique; outline: as §3
Bacillus subtilis [12] = assay: Antibacterial activity against Bacillus subtilis ATCC 6633 after 24 hrs by twofold serial dilution technique; outline: as §3

Row | Compound | MIC (Pichia kudriavzevii) [µg/mL] | MIC (Candida albicans [1]) [µg/mL] | MIC (Candida albicans [2]) [µg/mL] | MIC (Staphylococcus aureus [3]; ATCC 25923, 24 h) [µg/mL] | MIC (Klebsiella pneumoniae [4]) [µg/mL] | MIC (Escherichia coli [5]; ATCC 25922, 24 h) [µg/mL] | MIC (Pseudomonas aeruginosa [6]) [µg/mL] | MIC (Klebsiella pneumoniae [7]) [µg/mL] | MIC (Bacillus subtilis [8]) [µg/mL] | MIC (Pseudomonas aeruginosa [9]) [µg/mL] | MIC (Escherichia coli [10]) [µg/mL] | MIC (Staphylococcus aureus [11]) [µg/mL] | MIC (Bacillus subtilis [12]; ATCC 6633, 24 h) [µg/mL] | MIC (Staphylococcus aureus [3]) [µg/mL] | MIC (Escherichia coli [5]) [µg/mL] | MIC (Bacillus subtilis [12]) [µg/mL]
1 | OC(Cn1cncn1)(Cn1cncn1)c1ccc(F)cc1F [FLUCONAZOLE] | 15.6 (≈ 51 µM) | 1.9 (≈ 6.2 µM) | 0.48 (≈ 1.57 µM) |  |  |  |  |  |  |  |  |  |  |  |  | 
2 | O=C(Nc1ccc2oc(-c3ccccc3Br)nc2c1)c1cc2ccccc2o1 | 250 (≈ 577 µM) | 62.5 (≈ 144 µM) | 62.5 (≈ 144 µM) | 125 (≈ 289 µM) | 125 (≈ 289 µM) | 62.5 (≈ 144 µM) | 62.5 (≈ 144 µM) | 62.5 (≈ 144 µM) | 125 (≈ 289 µM) | 62.5 (≈ 144 µM) | 125 (≈ 289 µM) | 31.2 (≈ 72.1 µM) | 500 (≈ 1150 µM) |  |  | 
3 | O=C(Nc1ccc2oc(-c3ccccc3)nc2c1)c1cc2ccccc2o1 | 62.5 (≈ 176 µM) | 62.5 (≈ 176 µM) | 62.5 (≈ 176 µM) | 62.5 (≈ 176 µM) | 125 (≈ 353 µM) | 62.5 (≈ 176 µM) | 62.5 (≈ 176 µM) | 62.5 (≈ 176 µM) | 250 (≈ 705 µM) | 62.5 (≈ 176 µM) | 125 (≈ 353 µM) | 62.5 (≈ 176 µM) | 125 (≈ 353 µM) |  |  | 
4 | O=C(Nc1ccc2oc(Cc3ccc(Cl)cc3)nc2c1)c1cc2ccccc2o1 | 125 (≈ 310 µM) | 62.5 (≈ 155 µM) | 62.5 (≈ 155 µM) | 125 (≈ 310 µM) | 125 (≈ 310 µM) | 62.5 (≈ 155 µM) | 125 (≈ 310 µM) | 62.5 (≈ 155 µM) | 125 (≈ 310 µM) | 31.2 (≈ 77.6 µM) | 125 (≈ 310 µM) | 125 (≈ 310 µM) | 125 (≈ 310 µM) |  |  | 
5 | CC1COc2c(N3CCN(C)CC3)c(F)cc3c(=O)c(C(=O)O)cn1c23 (stereo not given) [OFLOXACIN] |  |  |  | 0.12 (≈ 0.332 µM) | 3.9 (≈ 10.8 µM) |  | 62.5 (≈ 173 µM) | 0.12 (≈ 0.332 µM) | 3.9 (≈ 10.8 µM) | 62.5 (≈ 173 µM) | 7.8 (≈ 21.6 µM) | 1.9 (≈ 5.26 µM) | 0.12 (≈ 0.332 µM) |  |  | 
6 | O=C(Nc1ccc2oc(Cc3ccc(F)cc3)nc2c1)c1cc2ccccc2o1 | 250 (≈ 647 µM) | 62.5 (≈ 162 µM) | 62.5 (≈ 162 µM) | 125 (≈ 324 µM) | 125 (≈ 324 µM) | 62.5 (≈ 162 µM) | 125 (≈ 324 µM) | 62.5 (≈ 162 µM) | 125 (≈ 324 µM) | 62.5 (≈ 162 µM) | 125 (≈ 324 µM) | 62.5 (≈ 162 µM) | 125 (≈ 324 µM) |  |  | 
7 | C[C@@H]1[C@H](O)[C@@H](C)/C=C/C=C/C=C/C=C/C=C/C=C/C=C/[C@H](O[C@@H]2O[C@H](C)[C@@H](O)[C@H](N)[C@@H]2O)C[C@@H]2O[C@](O)(C[C@@H](O)C[C@@H](O)[C@H](O)CC[C@@H](O)C[C@@H](O)CC(=O)O[C@H]1C)C[C@H](O)[C@H]2C(=O)O [AMPHOTERICIN B] | 1.9 (≈ 2.06 µM) | 0.48 (≈ 0.519 µM) | 0.24 (≈ 0.26 µM) |  |  |  |  |  |  |  |  |  |  |  |  | 
8 | GENTAMICIN |  |  |  |  | 7.8 |  | 62.5 | 0.24 | 0.12 | 31.2 | 15.6 | 7.8 |  | 0.48 | 0.48 | 0.24
9 | CO[C@H]1/C=C/O[C@@]2(C)Oc3c(C)c(O)c4c(O)c(c(/C=N/N5CCN(C)CC5)c(O)c4c3C2=O)NC(=O)/C(C)=C\C=C\[C@H](C)[C@H](O)[C@@H](C)[C@@H](O)[C@@H](C)[C@H](OC(C)=O)[C@@H]1C [RIFAMPIN] |  |  |  | 0.06 (≈ 0.0729 µM) | 7.8 (≈ 9.48 µM) | 1.9 (≈ 2.31 µM) | > 500 | 1.9 (≈ 2.31 µM) | 3.9 (≈ 4.74 µM) | > 500 | 3.9 (≈ 4.74 µM) | 0.9 (≈ 1.09 µM) | 0.12 (≈ 0.146 µM) |  |  | 
10 | O=C(Nc1ccc2oc(Cc3ccccc3)nc2c1)c1cc2ccccc2o1 | 31.2 (≈ 84.8 µM) | 62.5 (≈ 170 µM) | 31.2 (≈ 84.8 µM) | 125 (≈ 339 µM) | 62.5 (≈ 170 µM) | 62.5 (≈ 170 µM) | 62.5 (≈ 170 µM) | 62.5 (≈ 170 µM) | 125 (≈ 339 µM) | 31.2 (≈ 84.8 µM) | 62.5 (≈ 170 µM) | 62.5 (≈ 170 µM) | 125 (≈ 339 µM) |  |  | 
11 | O=C(Nc1ccc2oc(Cc3ccc(Br)cc3)nc2c1)c1cc2ccccc2o1 | 62.5 (≈ 140 µM) | 62.5 (≈ 140 µM) | 62.5 (≈ 140 µM) | 125 (≈ 279 µM) | 62.5 (≈ 140 µM) | 62.5 (≈ 140 µM) | 15.6 (≈ 34.9 µM) | 62.5 (≈ 140 µM) | 125 (≈ 279 µM) | 31.2 (≈ 69.9 µM) | 125 (≈ 279 µM) | 62.5 (≈ 140 µM) | 125 (≈ 279 µM) |  |  | 
12 | Cc1ccc(Cc2nc3cc(NC(=O)c4cc5ccccc5o4)ccc3o2)cc1 | 250 (≈ 654 µM) | 62.5 (≈ 163 µM) | 62.5 (≈ 163 µM) | 125 (≈ 327 µM) | 125 (≈ 327 µM) | 62.5 (≈ 163 µM) | 125 (≈ 327 µM) | 62.5 (≈ 163 µM) | 125 (≈ 327 µM) | 62.5 (≈ 163 µM) | 125 (≈ 327 µM) | 62.5 (≈ 163 µM) | 125 (≈ 327 µM) |  |  | 
13 | CC1(C)S[C@@H]2[C@H](NC(=O)[C@H](N)c3ccccc3)C(=O)N2[C@H]1C(=O)O.O.O.O [AMPICILLIN TRIHYDRATE] |  |  |  | 0.48 | 15.6 | 3.9 | > 500 | 0.48 | 0.48 | > 500 | > 15.6 | 1.9 | 0.48 |  |  | 
14 | O=C(Nc1ccc2oc(-c3ccc(F)cc3)nc2c1)c1cc2ccccc2o1 | 125 (≈ 336 µM) | 62.5 (≈ 168 µM) | 62.5 (≈ 168 µM) | 125 (≈ 336 µM) | 125 (≈ 336 µM) | 62.5 (≈ 168 µM) | 62.5 (≈ 168 µM) | 62.5 (≈ 168 µM) | 125 (≈ 336 µM) | 31.2 (≈ 83.9 µM) | 125 (≈ 336 µM) | 31.2 (≈ 83.9 µM) | 500 (≈ 1340 µM) |  |  | 
15 | CC(C)(C)c1ccc(-c2nc3cc(NC(=O)c4cc5ccccc5o4)ccc3o2)cc1 | 125 (≈ 305 µM) | 62.5 (≈ 152 µM) | 62.5 (≈ 152 µM) | 125 (≈ 305 µM) | 125 (≈ 305 µM) | 62.5 (≈ 152 µM) | 125 (≈ 305 µM) | 62.5 (≈ 152 µM) | 125 (≈ 305 µM) | 62.5 (≈ 152 µM) | 125 (≈ 305 µM) | 62.5 (≈ 152 µM) | 125 (≈ 305 µM) |  |  | 
16 | CCc1ccc(-c2nc3cc(NC(=O)c4cc5ccccc5o4)ccc3o2)cc1 | 125 (≈ 327 µM) | 62.5 (≈ 163 µM) | 62.5 (≈ 163 µM) | 125 (≈ 327 µM) | 125 (≈ 327 µM) | 62.5 (≈ 163 µM) | 62.5 (≈ 163 µM) | 62.5 (≈ 163 µM) | 125 (≈ 327 µM) | 62.5 (≈ 163 µM) | 125 (≈ 327 µM) | 62.5 (≈ 163 µM) | 500 (≈ 1310 µM) |  |  | 
